Test results from ChEMBL document CHEMBL4689842, “EUbOPEN Chemogenomics Library wave 1” (2021).

System: Fibroblast
Assay: Multiplex assay against human fibroblast
Assay type: toxicity, cell-based
Outline: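 Live cells were stained at seeding with Hoechst33342, BioTracker Green Microtubule Cytoskeleton Dye, MitoTracker Red and Annexin V Alexa Fluor 680, then imaged on a CQ1 microscope at 37°C and 5% CO2 after compound addition. CellPathfinder machine-learning gating split cells into Hoechst high-intensity objects or normal cells. Normal cells were split into healthy, pyknosed or fragmented nuclei, and pyknosed cells into mitotic or apoptotic. Tubulin, mitochondrial-mass and membrane-permeability phenotypes are per cents of healthy-nucleus cells.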

[1] = 12 h, 1 µM, compound concentration 1 uM, replicate 1
[2] = 12 h, 1 µM, compound concentration 1 uM, replicate 2
[3] = 12 h, 10 µM, compound concentration 10 uM, replicate 1
[4] = 12 h, 10 µM, compound concentration 10 uM, replicate 2
[5] = 24 h, 1 µM, compound concentration 1 uM, replicate 1
[6] = 24 h, 1 µM, compound concentration 1 uM, replicate 2
[7] = 24 h, 10 µM, compound concentration 10 uM, replicate 1
[8] = 24 h, 10 µM, compound concentration 10 uM, replicate 2
[9] = 48 h, 1 µM, compound concentration 1 uM, replicate 1
[10] = 48 h, 1 µM, compound concentration 1 uM, replicate 2
[11] = 48 h, 10 µM, compound concentration 10 uM, replicate 1
[12] = 48 h, 10 µM, compound concentration 10 uM, replicate 2

Nc1nc2c(c(N3CCNCC3)n1)CCC1=C2[C@@H]2CCCC[C@@H]2O1
Population Apoptotic (%) [1]: 67%
Population Fragmented Nuclei (%) [1]: 37%
Population Healthy Nuclei (%) [1]: 42%
Population Hoechst High Intensity Objects (%) [1]: 15%
Population Membrane Permeable-Phenotype (%) [1]: 10%
Population Mitochondria Different-Phenotype (%) [1]: 1%
Population Mitotic Cells (%) [1]: 32%
Population Normal (%) [1]: 84%
Population Pyknosed Nuclei (%) [1]: 20%
Population Tubulin-Different-Phenotype (%) [1]: 20%
Total Cell Count [1]: 182
Population Apoptotic (%) [2]: 0%
Population Fragmented Nuclei (%) [2]: 20%
Population Healthy Nuclei (%) [2]: 61%
Population Membrane Permeable-Phenotype (%) [2]: 8%
Population Mitochondria Different-Phenotype (%) [2]: 27%
Population Mitotic Cells (%) [2]: 100%
Population Pyknosed Nuclei (%) [2]: 18%
Population Tubulin-Different-Phenotype (%) [2]: 21%
Total Cell Count [2]: 71
Population Apoptotic (%) [3]: 56%
Population Fragmented Nuclei (%) [3]: 22%
Population Healthy Nuclei (%) [3]: 34%
Population Hoechst High Intensity Objects (%) [3]: 42%
Population Membrane Permeable-Phenotype (%) [3]: 4%
Population Mitochondria Different-Phenotype (%) [3]: 13%
Population Mitotic Cells (%) [3]: 43%
Population Normal (%) [3]: 57%
Population Pyknosed Nuclei (%) [3]: 43%
Population Tubulin-Different-Phenotype (%) [3]: 52%
Total Cell Count [3]: 220
Population Apoptotic (%) [4]: 27%
Population Fragmented Nuclei (%) [4]: 9%
Population Healthy Nuclei (%) [4]: 68%
Population Hoechst High Intensity Objects (%) [4]: 3%
Population Membrane Permeable-Phenotype (%) [4]: 25%
Population Mitochondria Different-Phenotype (%) [4]: 87%
Population Mitotic Cells (%) [4]: 72%
Population Normal (%) [4]: 96%
Population Pyknosed Nuclei (%) [4]: 21%
Population Tubulin-Different-Phenotype (%) [4]: 92%
Total Cell Count [4]: 106
Population Apoptotic (%) [5]: 55%
Population Fragmented Nuclei (%) [5]: 30%
Population Healthy Nuclei (%) [5]: 50%
Population Hoechst High Intensity Objects (%) [5]: 24%
Population Membrane Permeable-Phenotype (%) [5]: 21%
Population Mitochondria Different-Phenotype (%) [5]: 2%
Population Mitotic Cells (%) [5]: 44%
Population Normal (%) [5]: 75%
Population Pyknosed Nuclei (%) [5]: 19%
Population Tubulin-Different-Phenotype (%) [5]: 47%
Total Cell Count [5]: 198
Population Apoptotic (%) [6]: 20%
Population Fragmented Nuclei (%) [6]: 22%
Population Healthy Nuclei (%) [6]: 57%
Population Hoechst High Intensity Objects (%) [6]: 8%
Population Membrane Permeable-Phenotype (%) [6]: 6%
Population Mitochondria Different-Phenotype (%) [6]: 20%
Population Mitotic Cells (%) [6]: 80%
Population Normal (%) [6]: 91%
Population Pyknosed Nuclei (%) [6]: 20%
Population Tubulin-Different-Phenotype (%) [6]: 16%
Total Cell Count [6]: 82
Population Apoptotic (%) [7]: 57%
Population Fragmented Nuclei (%) [7]: 20%
Population Healthy Nuclei (%) [7]: 36%
Population Hoechst High Intensity Objects (%) [7]: 45%
Population Membrane Permeable-Phenotype (%) [7]: 12%
Population Mitochondria Different-Phenotype (%) [7]: 16%
Population Mitotic Cells (%) [7]: 42%
Population Normal (%) [7]: 55%
Population Pyknosed Nuclei (%) [7]: 43%
Population Tubulin-Different-Phenotype (%) [7]: 43%
Total Cell Count [7]: 240
Population Apoptotic (%) [8]: 33%
Population Fragmented Nuclei (%) [8]: 8%
Population Healthy Nuclei (%) [8]: 46%
Population Hoechst High Intensity Objects (%) [8]: 2%
Population Membrane Permeable-Phenotype (%) [8]: 22%
Population Mitochondria Different-Phenotype (%) [8]: 79%
Population Mitotic Cells (%) [8]: 66%
Population Normal (%) [8]: 97%
Population Pyknosed Nuclei (%) [8]: 45%
Population Tubulin-Different-Phenotype (%) [8]: 69%
Total Cell Count [8]: 109
Population Apoptotic (%) [9]: 71%
Population Fragmented Nuclei (%) [9]: 44%
Population Healthy Nuclei (%) [9]: 45%
Population Hoechst High Intensity Objects (%) [9]: 34%
Population Membrane Permeable-Phenotype (%) [9]: 10%
Population Mitochondria Different-Phenotype (%) [9]: 1%
Population Mitotic Cells (%) [9]: 28%
Population Normal (%) [9]: 65%
Population Pyknosed Nuclei (%) [9]: 10%
Population Tubulin-Different-Phenotype (%) [9]: 22%
Total Cell Count [9]: 296
Population Apoptotic (%) [10]: 41%
Population Fragmented Nuclei (%) [10]: 34%
Population Healthy Nuclei (%) [10]: 56%
Population Membrane Permeable-Phenotype (%) [10]: 13%
Population Mitochondria Different-Phenotype (%) [10]: 2%
Population Mitotic Cells (%) [10]: 58%
Population Pyknosed Nuclei (%) [10]: 9%
Population Tubulin-Different-Phenotype (%) [10]: 36%
Total Cell Count [10]: 204
Population Apoptotic (%) [11]: 41%
Population Fragmented Nuclei (%) [11]: 20%
Population Healthy Nuclei (%) [11]: 50%
Population Hoechst High Intensity Objects (%) [11]: 49%
Population Membrane Permeable-Phenotype (%) [11]: 6%
Population Mitochondria Different-Phenotype (%) [11]: 11%
Population Mitotic Cells (%) [11]: 58%
Population Normal (%) [11]: 50%
Population Pyknosed Nuclei (%) [11]: 29%
Population Tubulin-Different-Phenotype (%) [11]: 58%
Total Cell Count [11]: 244
Population Apoptotic (%) [12]: 38%
Population Fragmented Nuclei (%) [12]: 27%
Population Healthy Nuclei (%) [12]: 49%
Population Hoechst High Intensity Objects (%) [12]: 47%
Population Membrane Permeable-Phenotype (%) [12]: 9%
Population Mitochondria Different-Phenotype (%) [12]: 10%
Population Mitotic Cells (%) [12]: 61%
Population Normal (%) [12]: 52%
Population Pyknosed Nuclei (%) [12]: 23%
Population Tubulin-Different-Phenotype (%) [12]: 52%
Total Cell Count [12]: 215
